Measured values pooled from the literature.
Lines come from different studies, so protocols differ.
ADRA1A: Alpha-1A adrenergic receptor (ADRA1A, Homo sapiens, UniProt P35348)
HRH2: Histamine H2 receptor (HRH2, Homo sapiens, UniProt P25021)
Tspo: Translocator protein (Tspo, Rattus norvegicus, UniProt P16257)

O=C1c2ccccc2CCCN1CCCCN1CCN(c2ccccn2)CC1
Ki (ADRA1A; ligand displacement; radioligand): 867 nM

CCc1nc2cc(OCCCCN3CCC(c4cccc(Cl)c4Cl)CC3)ccc2s1
Ki (HRH2; ligand displacement; radioligand): 2100 nM

OCCCN1CC[C@@H]2C[C@H]1c1cc(-c3ccc(C(F)(F)F)cc3)ccc12
Ki (ADRA1A; ligand displacement; radioligand): 1990 nM

CC1=C(/C=C/C(C)=C/C=C/C(C)=C/c2cc(/C=C/C=C(C)/C=C/C3=C(C)CCCC3(C)C)cc[n+]2CCO)C(C)(C)CCC1
Ki (Sterol 26-hydroxylase, mitochondrial (CYP27A1, Homo sapiens, UniProt Q02318); enzyme activity; inhibitor): 2900 nM

Oc1cccc(Nc2nc(-c3ccc(F)cc3F)cs2)c1
Ki (Kappa-type opioid receptor (Oprk1, Rattus norvegicus, UniProt P34975); cell-free assay; radioligand): 2200 nM

CCCCC(=O)[C@@]12C[C@@H]1[C@@H](n1ccc3c(NC)nc(C#Cc4ccc(Cl)s4)nc31)[C@H](O)[C@@H]2O
Ki (Tspo; ligand displacement; radioligand): > 10000 nM

CCCCN1CCC(COC(=O)c2ccc(N)c(OCF)c2)CC1
Ki (ADRA1A; cell-free assay; radioligand): > 10000 nM

COc1ccc2c(c1)C(=O)N(CCN1CCN(c3ccccc3OC)CC1)C2
Ki (ADRA1A; ligand displacement; radioligand): 15.9 nM

CNC(=O)[C@@]12C[C@@H]1[C@@H](n1cnc3c(NC)nc(C#Cc4ccccc4Cl)nc31)[C@H](O)[C@@H]2O
Ki (Tspo; ligand displacement; radioligand): > 10000 nM

O=C(O)c1cc(O)c2c(c1)C(=O)c1cc(O)cc(O)c1C2=O
Ki (Amine oxidase [flavin-containing] A (MAOA, Homo sapiens, UniProt P21397); enzyme activity; inhibitor): 38600 nM

CC[Si](C#Cc1ccc2c(c1)C=C([N+](=O)[O-])C(C(F)(F)F)O2)(CC)CC (stereo not shown)
Ki (Tspo; cell-free assay; radioligand): 500 nM

CC1(C)C=Cc2c(cc3oc(-c4ccccc4)c(O)c(=O)c3c2O)O1
Ki (Peroxisome proliferator-activated receptor delta (PPARD, Homo sapiens, UniProt Q03181); ligand displacement; TR-FRET): 1300 nM

CNC(=O)[C@@]12C[C@@H]1[C@@H](n1cnc3c(NC)nc(C#Cc4ccc(Br)s4)nc31)[C@H](O)[C@@H]2O
Ki (Tspo; ligand displacement; radioligand): > 10000 nM

CC(C)c1nc2cc(OCCCCN3CCN(c4cccc5c4OCCO5)CC3)ccc2s1
Ki (HRH2; ligand displacement; radioligand): 240 nM

CNc1nc(C#Cc2ccc(Cl)s2)nc2c1ncn2[C@@H]1O[C@H](C(=O)OC)[C@@H](O)[C@H]1O
Ki (Tspo; ligand displacement; radioligand): > 10000 nM

CNC(=O)[C@@]12C[C@@H]1[C@@H](n1cnc3c(NC)nc(C#Cc4ccc(Cl)s4)nc31)[C@H](O)[C@@H]2O
Ki (Tspo; cell-free assay; radioligand): 859 nM
